High-throughput results (PubChem BioAssay)
SIRT5 inh – sirtuin-5 (human) deacylase inhibition | Q9NXA8 | inhibition, % at 15 µM | Purified SirT5, succinyl-peptide AMC, trypsin-coupled fluorescence | AID 652115 | 1.1% of 330,000 active; in the data active = inhibition above about 15%
NSD2 HMT inh – inhibitors of human histone methyltransferase NSD2 | O96028 | NSD2 peptide methylation, AlphaScreen, 120 min | inhibition, % at 12.5 µM | 0.54% of 310,000 active; in the data active = inhibition above about 50%
FGF22 binding – FGF22 (human) thermal shift binding. AID 651658. activity (Tm shift, normalised), % at 9.99 µM. recombinant FGF22 thermal shift, SYPRO orange fluorescence; percent of sucrose octasulfate shift, DMSO zero. 1.5% of 340,000 active;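 active = mean Tm shift, scaled 0 neutral to 100 positive control, at about 1.3% or above, every replicate too, limit read from the data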
Target sequence (Q9HCT0 whole entry, looked up): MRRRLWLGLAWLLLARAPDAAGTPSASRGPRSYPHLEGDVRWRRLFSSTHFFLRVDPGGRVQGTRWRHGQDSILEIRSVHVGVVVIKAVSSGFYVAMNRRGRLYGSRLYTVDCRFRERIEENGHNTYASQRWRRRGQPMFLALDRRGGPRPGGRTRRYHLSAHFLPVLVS
UCH37 DUB inh – human UCH37 deubiquitinating enzyme inhibition | Q9Y5K5 | purified proteasome/UCH37, Ub-AMC cleavage fluorescence | inhibition, % (test concentration not listed) | 0.33% of 330,000 active;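 active = mean inhibition over replicate wells above about 20%, limit read from the data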;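 note: 0% = compound-free wells with enzyme and 100% = wells lacking proteasome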
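system = Proteasome-associated human UCH37 deubiquitinase | amount = 0.15 nM proteasome as dispensed | medium = pH 7.4 Tris-HCl (50 mM) with ovalbumin, ATP-MgCl2, DTT | incubation = 30 min preincubation with enzyme, 25 min cleavage at room temperature | detection = AMC fluorescence 355/460 nm | read-out basis = percent inhibition | controls = no-proteasome and no-compound wells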
CASP6 VEID inh – blocks human caspase-6 cleavage activity; P55212; purified caspase-6, Z-VEID-R110 cleavage fluorescence; inhibition, % at 12.5 µM; 0.53% of 350,000 active; AID 686996;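 active = mean inhibition across replicates at least about 35%, with every replicate also reaching that limit, limit read from the data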;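 note: 0% = median of neutral control wells and 100% = no fluorescence left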
Target sequence (P55212 24-179 limits assumed): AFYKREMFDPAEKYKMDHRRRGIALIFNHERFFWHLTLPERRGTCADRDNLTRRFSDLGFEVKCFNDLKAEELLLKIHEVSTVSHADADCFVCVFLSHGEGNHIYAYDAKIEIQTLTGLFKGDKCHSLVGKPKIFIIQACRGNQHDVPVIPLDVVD
Target sequence (P55212 194-293 limits assumed): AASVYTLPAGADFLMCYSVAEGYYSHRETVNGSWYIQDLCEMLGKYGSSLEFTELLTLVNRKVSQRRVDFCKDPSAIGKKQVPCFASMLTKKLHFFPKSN
* hit, by the source's call; · = no result shown. In the library only some 2.6% were active in any assay of this set; here they are far more common.

SMILES	SIRT5 inh	NSD2 HMT inh	FGF22 binding	UCH37 DUB inh	CASP6 VEID inh
C/C(=N\NC(=O)c1ccccc1NC(=O)c1ccc(Cl)cc1)c1ccncc1	0	-2	43*	·	1
O=[N+]([O-])c1cccc(C=Nn2cnnc2)c1O	·	·	·	-11	·
CCC(=O)N1CC2(CN(S(C)(=O)=O)C2)c2c(n(C)c3cc(OC)ccc23)[C@@H]1CO	·	·	0	·	·
O=C(NN=Cc1ccccc1F)C(=O)N1CCCCCC1	·	·	·	4	·
COc1ccc(NC(=O)Nc2cccc3c2O[C@@H](CN(C)S(=O)(=O)c2ccc(Cl)cc2)[C@H](C)CN([C@H](C)CO)C3=O)cc1	0	·	0	·	-1
COc1cc(OC)c(-c2nn3c(C4CCCCC4)nnc3s2)cc1OC	-5	-2	0	-35	43*
Cc1[nH]c2ccccc2c1C(=O)C(=O)N1CCN(c2ccccc2Cl)CC1	34*	0	0	2	1
O=C(C[C@@H]1CC[C@@H]2[C@H](COC[C@H](O)CN2S(=O)(=O)c2cccc(Cl)c2)O1)Nc1ccccc1	-1	·	0	·	-1
Cc1ccc(CN(C)C[C@H]2OCc3cnnn3CCCC(=O)N([C@@H](C)CO)C[C@@H]2C)cc1	-1	·	0	·	-7
Cc1ccc(S(=O)(=O)N(C)C[C@H]2OCCCC[C@H](C)Oc3ccc(NC(=O)Nc4cccc5ccccc45)cc3C(=O)N([C@H](C)CO)C[C@H]2C)cc1	6	·	0	·	2
Cc1ccc(-c2ccc3c(c2)O[C@@H](CN(C)C)[C@@H](C)CN([C@H](C)CO)S3(=O)=O)cc1	3	·	0	·	-1
COc1ccc2c(c1)c(CC(=O)Nc1cccc(S(N)(=O)=O)c1)c(C)n2C(=O)c1ccc(Cl)cc1	17*	7	0	3	0
COC(=O)[C@]1(Cc2ccccc2)N[C@H](CN(C)S(=O)(=O)c2ccc(-c3ccccc3)cc2)[C@@H]2C(=O)N(Cc3ccccc3)C(=O)[C@@H]21	-3	·	0	3	-3
COc1ccc(C2C(CC(=O)O)=C(Nc3ccccc3)C(=O)N2c2ccccc2)cc1 (stereo not drawn)	-5	2	1	3	1
C[C@@H]1CN([C@@H](C)CO)C(=O)Cc2cc(NS(=O)(=O)c3ccccc3)ccc2O[C@H]1CN(C)S(=O)(=O)c1cn(C)cn1	4	·	0	·	3
CCOc1ccc(-c2noc(CCCC(=O)NC3CCCC3)n2)cc1OC	19*	-6	0	2	-1
N/C(=N/O)c1ccccc1N1CCC(Cc2ccccc2)CC1	-1	3	44*	·	-2
O=C(N/N=C/c1ccc([N+](=O)[O-])cc1)c1ccc(COc2ccccc2-c2ccccc2)cc1	-1	4	44*	·	-3
O=C1C(=Cc2cn(-c3ccccc3)nc2-c2ccc(OCc3ccc(Cl)cc3)cc2)SC(=S)N1CCS(=O)(=O)O	37*	·	41	·	46*
CCOC(=O)NC(=O)/C(C#N)=C\Nc1sccc1C(=O)OC	1	1	0	28*	-1
CCOc1cc(N2CCOCC2)c(OCC)cc1NS(=O)(=O)c1cc(NC(C)=O)ccc1OC	2	14	-1	3	37*
CCn1c(=O)cc(OCC(=O)NCCc2ccc(OC)c(OC)c2)c2ccccc21	20*	0	0	3	-2
CC(=O)NC(C)c1nc2ccccc2n1CC(=O)N1C(C)CCCC1C (stereo not drawn)	1	1	44*	1	0
COc1ccc(NC(=O)Nc2ccc3c(c2)C(=O)N([C@H](C)CO)C[C@@H](C)[C@@H](CN(C)Cc2ccc(-c4ccccc4)cc2)O3)cc1	19*	·	-1	·	-1
CCNC(=O)C(Sc1ccccc1)c1ccccc1 (stereo not drawn)	·	1	·	5	·
SMILES	SIRT5 inh	NSD2 HMT inh	FGF22 binding	UCH37 DUB inh	CASP6 VEID inh
S=C(NN=Cc1ccc2c(c1)OCO2)NC1CC2CCC1C2 (stereo not drawn)	·	·	·	2	·
CCOc1cc(C=NNC(=O)C(=O)NC)cc(Br)c1O	·	·	·	15	·
Cc1nnc(NC(=O)c2ccc(F)c(S(=O)(=O)N3CCOCC3)c2)s1	·	-1	43*	4	1
Clc1cccc(Cl)c1C=NNc1c(Cl)cncc1Cl	·	·	·	2	·
CC(CN1CCN(C)CC1)OC(=O)c1ccccc1Cl (stereo not drawn)	·	3	·	1	·
CC(C)NC(=O)N(C)C[C@@H]1Oc2ccc(NS(C)(=O)=O)cc2CC(=O)N([C@H](C)CO)C[C@H]1C	-4	·	0	·	-2
COc1ccc(S(=O)(=O)N(C)[C@H]2C[C@H]3c4cc(Oc5ccccc5C)ccc4CCN3C(=O)[C@H]2[C@H](C)O)cc1	17*	·	0	·	0
Cc1ccc(SCc2nc(N)nc(Nc3ccccc3C)n2)cc1C	-1	-24	0	-1	0
O=C(NC(=S)N1CCCc2ccccc21)c1ccco1	22*	-2	0	5	-1
O=C(Nc1nnc(-c2cccs2)o1)c1ccc(S(=O)(=O)N2CCOCC2)cc1	2	-3	44*	5	-1
COc1ccc(S(=O)(=O)N(C)C[C@@H]2OCCCC[C@H](C)Oc3ccc(NC(=O)Nc4cccc5ccccc45)cc3C(=O)N([C@H](C)CO)C[C@@H]2C)cc1	3	·	0	·	4
CN(C)c1ccc(/C=C2\N=C(C(C)(C)C)OC2=O)cc1	18*	2	0	5	0
CCCC(=O)Nc1ccc2c(c1)OC[C@H](C)N(Cc1ccccc1)C[C@@H](C)[C@@H](OC)CN(C)C2=O	37*	·	0	·	-1
O=C(NCc1ccc2c(c1)OCO2)C(=O)NCC1OCCN1S(=O)(=O)c1ccc(Cl)cc1 (stereo not drawn)	22*	-1	0	0	0
C[C@H]1CN([C@@H](C)CO)C(=O)c2cc(C#Cc3cccnc3)cnc2O[C@@H]1CN(C)Cc1ccc(F)cc1	6	·	0	·	·
CC(=NNC(=O)c1cc(C)[nH]n1)C(C)(C)C	·	·	·	4	·
Cc1ccc(S(=O)(=O)Nc2ccc3c(c2)C(=O)N([C@@H](C)CO)C[C@H](C)[C@@H](CN(C)S(=O)(=O)c2ccc(Cl)cc2)OCCCC[C@H](C)O3)cc1	·	·	0	·	·
CC1(C)SC(=S)N(N=Cc2cccnc2)C1N(O)C(=O)Nc1ccccc1 (stereo not drawn)	·	·	·	4	·
CC(C)C[C@H](NC(=O)[C@H](Cc1ccccc1)n1c(=O)[nH]c2ccccc2c1=O)C(=O)N1CCC(C(=O)O)CC1	1	·	0	2	-1
O=C(NCC[C@H]1CC[C@@H](NS(=O)(=O)c2ccc(F)cc2)[C@@H](CO)O1)c1ccc2c(c1)OCO2	-1	·	0	·	-23
O=C(Cc1ccccc1)NCC(=O)OCC(=O)c1ccccc1Cl	2	-4	112*	1	-1
COc1ccc(Oc2nc(-c3ccccc3)ncc2C(=O)O)cc1	-2	1	43*	0	0
COc1ccc(NC(=S)NCCc2ccc(S(N)(=O)=O)cc2)c(OC)c1	10	2	1	0	-1
C[C@@H]1CCCCO[C@H](CN(C)S(=O)(=O)c2cn(C)cn2)[C@H](C)CN([C@H](C)CO)C(=O)c2cc(NS(=O)(=O)c3ccc(Cl)cc3)ccc2O1	3	·	0	·	0
CC(C)CC#Cc1ccc2c(c1)O[C@@H](CN(C)C(=O)C1CCC1)[C@H](C)CN([C@H](C)CO)S2(=O)=O	8	·	0	·	3
N#CC1CC(c2ccc([N+](=O)[O-])cc2)=NN1c1ccc([N+](=O)[O-])cc1 (stereo not drawn)	0	-4	44*	0	-6
COc1cccc(NC(=O)c2ccccc2)c1	32*	·	-1	3	7
O=C(Cc1ccc(F)cc1)OCC(=O)N1CCN(S(=O)(=O)c2ccc(Cl)cc2)CC1	19*	-3	0	2	3
COc1cc(C(=O)NCCc2ccc3c(c2)OCO3)cc(OC)c1OC	·	-5	44*	4	-7
